Reference: ChEMBL document CHEMBL5390206, “Ormosianines A-P, Structurally Diverse Quinolizidine Alkaloids with AChE Inhibitory Effects from Ormosia yunnanensis” (J Nat Prod, 2023)

Experiment: Inhibition of AchE in fly head nerve cells using acetylthiocholine iodide as substrate preincubated for 20 mins followed by substrate addition and measured every 30s for 1 hr by DTNB reagent based Ellman's spectrophotometric method
Conditions: Diptera, Nerve cell
Outline: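 Modified spectrophotometric AChE method, with chlorpyrifos and huperzine A run alongside as positive controls.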

Row | SMILES | IC50
1 | C=CCCN1C[C@@H]2C[C@@H](CN3C(=O)CCC[C@]23OC)C1=O | 15.7 µM
2 | C=CCCN1C[C@@H]2C[C@@H](CN3C(=O)CC[C@H](O)[C@]23O)C1=O | 29.6 µM
3 | C1CC[C@H]([C@]23C[C@@H](C[C@@H]4CCCN[C@H]42)[C@H]2CCCCN2C3)NC1 | 5.56 µM
4 | CCOP(=S)(OCC)Oc1nc(Cl)c(Cl)cc1Cl [CHLORPYRIFOS] | 0.0233 µM
5 | C/C=C1\[C@H]2C=C(C)C[C@]1(N)c1ccc(=O)[nH]c1C2 [HUPERZINE A] | 0.12 µM
6 | CN1CCCC[C@H]1[C@@]12C[C@H](C[C@H]3CCCN[C@@H]31)[C@H]1CCCCN1C2 | 17 µM
7 | O=C1C(CCCO)=C[C@H]2C[C@]1([C@@H]1CCCCN1)CN1CCCC[C@@H]21 | 1.55 µM
8 | C=CCCN1C[C@@H]2C[C@@H](Cn3c2cccc3=O)C1=O | 12.8 µM
9 | CC(=O)N1CCCC[C@H]1[C@@]12C[C@@H](C[C@H]3CCCN[C@@H]31)[C@H]1CCCCN1C2 | 5.65 µM
10 | C=CCCN1C[C@@H]2C[C@@H](CN3C(=O)CCC=C23)C1=O | 20 µM
11 | C1=C2CCCN3CN4CCCC[C@@H]4[C@]4(C[C@@H]1[C@H]1CCCCN1C4)[C@@H]23 | 5.23 µM
12 | CC(=O)N1CCCC[C@@H]1[C@]12C[C@H](C[C@@H]3CCCN[C@H]31)[C@H]1CCCCN1C2 | 8.48 µM
13 | CC(=O)O[C@H]1CCN2C[C@@H]3C[C@@H](CN4C(=O)[C@H](O)CC[C@H]34)[C@@H]2C1 | 9.77 µM
